High-throughput results: PubChem, Johns Hopkins Ion Channel Center
MrgX1 antagonist – antagonists of human MrgX1 receptor, primary screen, HEK293 cells, Fluo-4 calcium flux; Mas-related G-protein coupled receptor member X1 (Homo sapiens), Q96LB2; B-score at 10 µM; actives 1.3% (n = 310,000); BAM8-22 antagonism; stronger effect = lower value;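 active = calcium-response B-score plate-corrected more than 3 library SD below zero, starting fluorescence within 5 deviations, no agonist response on first addition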;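 note: peak minus trough fluorescence over baseline after final BAM8-22 challenge near maximal dose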
Target sequence (Q96LB2 whole entry, looked up): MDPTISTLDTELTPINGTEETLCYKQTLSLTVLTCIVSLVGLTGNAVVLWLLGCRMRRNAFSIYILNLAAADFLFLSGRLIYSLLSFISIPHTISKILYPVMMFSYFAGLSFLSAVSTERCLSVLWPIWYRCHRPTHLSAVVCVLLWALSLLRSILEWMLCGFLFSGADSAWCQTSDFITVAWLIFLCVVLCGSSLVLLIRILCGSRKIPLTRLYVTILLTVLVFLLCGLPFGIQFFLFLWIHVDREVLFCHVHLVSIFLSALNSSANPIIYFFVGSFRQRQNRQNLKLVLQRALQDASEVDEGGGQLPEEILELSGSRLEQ
MrgX1 PAM – positive allosteric modulators of MrgX1, primary screen, HEK293 cells, Fluo-4 calcium flux | Mas-related G-protein coupled receptor member X1 (Homo sapiens), Q96LB2 | FDSS; stronger effect = higher value | B-score at 10 µM | actives 0.63% (n = 310,000) | AID 588675, 2011;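 active = plate-corrected calcium response at least 3 library SD above typical, normal starting fluorescence, not activating the receptor alone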;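 note: compound read alongside a low EC10 to EC30 dose of BAM8-22 agonist; peak minus trough fluorescence over baseline measured at the second addition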
MrgX1 agonist – agonists of human MrgX1 receptor, primary screen, HEK293 cells, Fluo-4 calcium flux | actives 0.44% (n = 310,000) | Fluo-4 calcium fluorescence, agonist mode; stronger effect = higher value | B-score at 10 µM | Mas-related G-protein coupled receptor member X1 (Homo sapiens), Q96LB2;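 active = calcium response B-score plate-corrected fluorescence ratio at least 3 library SD, with starting fluorescence B-score inside 5 SD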
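Material: MrgX1-expressing HEK293 cells; input: 15,000 cells per well; doses: test compound given as first of three sequential additions; schedule: overnight plating before 1 h dye loading; technique: Fluo-4 NW calcium-flux fluorescence, kinetic read; evaluation: baseline-normalised fluorescence change ratio, B-scored; control set: plate-wise positive and negative controls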
RGS4 pot – RGS4 potentiators or activators, primary screen, cell-based, HEK293 M3R inducible RGS4, calcium flux. B-score at 10 µM. actives 0.92% (n = 310,000). carbachol calcium flux Fluo4; stronger effect = lower value. AID 463111, 2010;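 active = B-score of the integrated calcium signal more than 4 SD below the library mean, with starting fluorescence not abnormally high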;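 note: negative B-score means reduced calcium response which marks RGS4 activation or potentiation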
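Material: Inducible-RGS4 HEK293 cells carrying M3 receptor; also added: carbachol at ECmax as muscarinic agonist stimulus; incubation: compound preincubation 20 min at room temperature before agonist; signal: Fluo4-AM (2 µM) calcium-flux fluorescence, kinetic read; measure: integrated calcium ratio converted to B score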
RGS4 inh – RGS4 inhibitors, primary screen, cell-based, HEK293 M3R inducible RGS4, calcium flux. actives 0.45% (n = 310,000). Regulator of G-protein signaling 4 (Homo sapiens), P49798. AID 463165, 2010. B-score at 10 µM. Fluo-4 calcium flux; stronger effect = higher value; triggered by carbachol at its EC20;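 active = B-score, a plate-corrected calcium signal, over three deviations above library mean, with baseline fluorescence within five deviations of library mean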;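 note: RGS4 expression induced by doxycycline in cells with stable M3 receptor; B-score is computed from the integrated fluorescence ratio over baseline after carbachol; higher B-score means a larger calcium signal and so more RGS4 inhibition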
Target sequence (P49798 whole entry, looked up): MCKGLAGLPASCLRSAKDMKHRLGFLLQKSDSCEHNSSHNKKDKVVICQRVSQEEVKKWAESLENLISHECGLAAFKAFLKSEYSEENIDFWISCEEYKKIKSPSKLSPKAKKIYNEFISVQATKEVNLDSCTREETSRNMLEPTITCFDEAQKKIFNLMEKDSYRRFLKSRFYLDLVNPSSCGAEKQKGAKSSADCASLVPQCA
MrgX1 antag conf – MrgX1 receptor antagonists, duplicate retest, confirmation, HEK293 cells, Fluo-4 calcium flux | BAM8-22 calcium flux; stronger effect = lower value | actives 19% (n = 2,300) | AID 602420, 2012 | shares compounds with MrgX1 antagonist | remaining BAM8-22 calcium response % of control (stronger effect = lower value), % at 10 µM;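 active = remaining agonist calcium response no higher than 100% minus 3 SD of agonist-only control wells, with starting fluorescence near control levels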;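 note: agonist BAM8-22 given at a near maximal EC90 to ECmax level; peak minus minimum fluorescence divided by baseline after agonist addition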
HEK293 Ca flux – nonspecific calcium signal in parental HEK293, confirmation, counter-screen for MrgX1 antagonist project, parental HEK293 cells, Fluo-4 calcium flux. shares compounds with MrgX1 antagonist. Fluo-4 calcium fluorescence, FDSS. fluorescence ratio F(max-min)/F0 at 10 µM. actives 2% (n = 4,000). AID 624111, 2012;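 active = duplicate-averaged calcium fluorescence ratio at least three times the standard deviation of buffer wells, a nonspecific response in parental cells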
HEK293 Ca counter – calcium response in parental HEK293 cells, primary screen, counter-screen for MrgX1 allosteric activator project, cell-based, Fluo-4 calcium flux, duplicate; Fluo-4 fluorescence ratio; stronger effect = higher value; fluorescence ratio F(max-min)/F0 at 10 µM; shares compounds with MrgX1 antagonist; actives 0.4% (n = 4,000);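 active = calcium fluorescence ratio, averaged over duplicates, at least 3 SD of the buffer-well ratio, meaning a nonspecific response in receptor-free cells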;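 note: untransfected parental HEK293 lacking MrgX1 used as counterscreen for MrgX1 allosteric activators; fluorescence change taken during the second addition on a kinetic imager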
HEK293 Ca cntr2 – calcium response in parental HEK293 cells, primary screen, counter-screen for MrgX1 agonist project, cell-based, Fluo-4 calcium flux, duplicate, agonist mode; shares compounds with MrgX1 antagonist; Fluo-4 calcium fluorescence (FDSS); stronger effect = higher value; fluorescence ratio F(max-min)/F0 at 10 µM; actives 8.7% (n = 4,000); AID 624115, 2012;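 active = calcium fluorescence ratio at least three times the spread of buffer wells, meaning a non-specific response in parental cells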
* = called active by the depositor; i = inactive; / = no result shown; ! = a repeat was not active. This is a sample that favours compounds with a hit; in the whole collection about 3.5% have one here.

SMILES	MrgX1 antagonist	MrgX1 PAM	MrgX1 agonist	RGS4 pot	RGS4 inh	MrgX1 antag conf	HEK293 Ca flux	HEK293 Ca counter	HEK293 Ca cntr2
COc1cc2nc(Nc3ccc(F)cc3)nc(N)c2cc1OC	-6.1*	i	i	i	i	66%*	i	i	i
CCCCCCCCC(=O)N/N=C/c1ccccn1	i	i	i	i	i	/	/	/	/
C=CCOc1c(Cl)cc(C(=S)N2CCCC2)cc1OCC	-6.9*	i	i	i	i	i	i	i	i
CCOC(=O)C(=O)NC(C)CCc1ccccc1 (stereo not drawn)	i	i	i	i	i	/	/	/	/
CCCCOCCCNc1ncnc2c1[nH]c1ccccc12	-14*	i	i	i	i	26%*	i	i	i
C=CCNC(=O)C(=O)c1c(-c2ccccc2)[nH]c2ccccc12	i	i	i	i	i	/	/	/	/
CC(C)c1cccc(C(C)C)c1NC(=O)c1ccccc1	i	i	i	i	i	/	/	/	/
CC(O)[C@H]1CNC(=O)C(=O)N1CCC12CC3CC(CC(C3)C1)C2 (stereo partly drawn)	i	i	i	i	i	/	/	/	/
CC(C)(C)c1ccc(S(=O)(=O)N2CCC(c3nc4ccc(Cl)cc4[nH]3)CC2)cc1	-6*	i	i	i	i	i	i	i	i
Cc1ccccc1OCC(O)Cn1c(=N)n(CCN2CCOCC2)c2ccccc21 (stereo not drawn)	-8.5*!	i	i	i	i	i	i	i	i
CCN(CC)c1ccc(C(=O)NC(=S)N2CCN(Cc3ccc4c(c3)OCO4)CC2)cc1	-5.1*	i	i	i	i	i	i	i	i
CC(C)C(=O)Nc1cc(C(F)(F)F)ccc1N1CCOCC1	-5*	i	i	i	i	76%*	i	i	i
O=C(CSc1nnc(CNC(=O)c2cccs2)o1)NC1CCCCC1	-7.1*	i	i	i	i	i	i	i	i
CC(=O)Nc1ccc(Nc2nc3ccccc3n3cnnc23)cc1	i	i	i	i	i	/	/	/	/
OC1(c2ccccc2)CNCCc2ccccc21 (stereo not drawn)	i	i	i	i	i	/	/	/	/
Cc1ccc(-n2nnnc2SCC(=O)N(CC(C)C)c2c(N)n(CC(C)C)c(=O)[nH]c2=O)cc1	i	i	i	i	i	/	/	/	/
CC(C)CCNC(=O)NC(=O)COC(=O)/C=C/c1cc(Br)ccc1F	i	i	i	i	i	/	/	/	/
CSc1ccc(/C=C2\CCn3c2nc2cc(C(=O)O)ccc2c3=O)cc1	i	i	i	i	i	/	/	/	/
CCOC(=O)NC(NC(=O)OCC)C(=O)c1ccc(F)cc1	-5.1*	i	i	i	i	i	i	i	i
CCC(C)n1c(SCc2ccccc2)nc2ccsc2c1=O (stereo not drawn)	i	i	i	i	i	/	/	/	/
COc1ccc(-c2c(C3=CCCCC3)oc3ccc(-c4ccc5c(c4)OCO5)cc23)cn1	i	i	i	i	i	/	/	/	/
CC1Cc2ccccc2N1C(=O)CSc1nc2ccccc2n1CC(=O)N1CCOCC1 (stereo not drawn)	-4.6*	i	i	i	i	i	i	i	i
COC(=O)c1cccc(Nc2ncnc3sccc23)c1	-4.5*	i	i	i	i	i	i	i	i
COc1ccccc1Cn1c(=O)oc2ccc(C)cc21	i	i	i	i	i	/	/	/	/
CCCCn1c(SCC(=O)Nc2cccc(OC)c2)nc2ccc(N3CCOCC3)cc2c1=O	-5.2*	i	i	i	i	i	i	i	i
SMILES	MrgX1 antagonist	MrgX1 PAM	MrgX1 agonist	RGS4 pot	RGS4 inh	MrgX1 antag conf	HEK293 Ca flux	HEK293 Ca counter	HEK293 Ca cntr2
OC(CNCCc1ccc(Cl)cc1)COc1cc(Cl)ccc1Cl (stereo not drawn)	i	i	i	i	i	/	/	/	/
COC(=O)CS(=O)(=O)c1cc(Br)cc2c1N(C(C)=O)CC2	-5.4*	i	i	i	i	i	i	i	65*
Cc1ccc(NC(=O)NCC2CCN(Cc3cccc(Cl)c3)CC2)c(Cl)c1	i	i	i	i	i	/	/	/	/
Cc1cccc(N(C)S(=O)(=O)c2cc3c(cc2C)n(C)c(=O)c(=O)n3C)c1	-4.7*	i	i	i	i	i	i	i	i
COc1cc(CC(NC(C)=O)C(=O)NC2CCN(c3nc(OC)nc(OC)n3)CC2)cc(OC)c1 (stereo not drawn)	i	i	i	i	i	/	/	/	/
CC1CC(C)CN(C(=O)COC(=O)CCc2nc3ccccc3c(=O)[nH]2)C1 (stereo not drawn)	i	i	i	i	i	/	/	/	/
CCOC(=O)CCC(=O)O[C@H]1[C@H](O[C@@H]2[C@@H](C)[C@H](O[C@H]3C[C@@](C)(OC)[C@@H](O)[C@H](C)O3)[C@@H](C)C(=O)O[C@H](CC)[C@@](C)(O)[C@H](O)[C@@H](C)C(=O)[C@H](C)C[C@@]2(C)O)O[C@H](C)C[C@@H]1N(C)C	-11*	i	i	i	i	i	i	i	i
COc1ccc2[nH]c3c(c2c1)CCNC3C1CC=C(C)CC1 (stereo not drawn)	-8.9*	i	i	i	i	i	i	i	i
CN(Cc1ccccc1)C(=O)c1ccc(NC(=O)c2ccccc2)cc1	-5.5*	i	i	i	i	i	i	i	i
COc1ccc(CCn2nnnc2CN2CCN(C(=O)c3ccco3)CC2)cc1OC	i	i	i	i	i	/	/	/	/
Cc1ccc(NC(=S)Nc2ccc(Br)cc2)cc1	-5.8*	i	i	i	i	59%*	i	i	i
O=C(NCCCN1CCCC1)c1ccc2c(c1)N(Cc1ccccc1F)C(=O)c1ccccc1S2=O (stereo not drawn)	i	i	i	i	i	/	/	/	/
